Results from ChEMBL document CHEMBL4373711, “Development of 3,5-Dinitrophenyl-Containing 1,2,4-Triazoles and Their Trifluoromethyl Analogues as Highly Efficient Antitubercular Agents Inhibiting Decaprenylphosphoryl-β-d-ribofuranose 2'-Oxidase” (J Med Chem, 2019).
Converted amounts (≈) assume the structure as drawn. The source made the active and inactive calls. The calls are words filed in the database; no cut-off is given here.

Columns and labels:
[1] = Genotoxicity in Salmonella typhimurium TA100 at 30 uM in presence of rat liver S9 fraction by Ames test; assay type: toxicity, subcellular; conditions: salmonella enterica subsp. enterica serovar typhimurium, s9, 30 µM
Outline: (§1)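 Microplate fluctuation Ames reverse-mutation test following kit instructions; TA98 detects frameshift and TA100 base-exchange mutations. Compound at 30 µM final with Aroclor-1254-induced rat liver S9 plus cofactors.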

[2] = Cytotoxicity against human A431 cells assessed as cell viability at 30 uM after 48 hrs by CellTiter 96 aqueous one solution assay relative to control; assay type: cell-based, A-431; conditions: read-out: Activity
Outline: (§2)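 HepG2 (DMEM, 10% FBS, 1 mM pyruvate) or A431 (DMEM, 10% FBS) seeded 10,000 cells/well, 24 h at 37 °C, 5% CO2, then 30 µM compound for 48 h. MTS reagent 60 min, absorbance 490 nm, background subtracted; 0.1% DMSO vehicle = 100%, 10% SDS = 0% viability.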

HepG2 = experiment: Cytotoxicity against human HepG2 cells assessed as reduction in cell viability after 48 hrs by CellTiter 96 aqueous one solution assay; assay type: cell-based; conditions: HepG2, 48 h
[3] = tested on: Mycobacterium tuberculosis; experiment: Antimycobacterial activity against Mycobacterium tuberculosis H37Rv CNCTC My 331/88 after 14 days; assay type: functional; conditions: H37Rv CNCTC My 331/88, 336 h
Outline: (§3)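 M. tuberculosis strains (H37Rv and clinical MDR/XDR isolates) tested by microdilution in Šula's semisynthetic medium. Compounds were dissolved in DMSO and tested at 32 to 0.03 µM in twofold steps. Inoculum was a 1.0 McFarland suspension diluted 10-3. Plates were incubated at 37 °C and read at 14 and 21 days.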

Mycobacterium avium [4] = experiment: Antimycobacterial activity against Mycobacterium avium CNCTC My 330/88 after 14 days; assay type: functional; conditions: CNCTC My 330/88, 336 h
Outline: (§4)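 M. avium was tested by microdilution in Šula's semisynthetic medium, with compounds dissolved in DMSO and serially diluted from 1000 down to 1. Inoculum was a 1.0 McFarland suspension diluted 10-5. Plates were incubated at 37 °C and read at 14 and 21 days. […] Isoniazid and rifampicin served as standards.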

[5] = tested on: Mycobacterium tuberculosis; experiment: Antimycobacterial activity against XDR Mycobacterium tuberculosis Praha 131 after 21 days; assay type: functional; conditions: Praha 131, 504 h; outline: as §3
[6] = Cytotoxicity against human HepG2 cells assessed as cell viability at 30 uM after 48 hrs by CellTiter 96 aqueous one solution assay relative to control; assay type: cell-based; conditions: read-out: Activity; outline: as §2
Mycobacterium avium [7] = experiment: Antimycobacterial activity against Mycobacterium avium CNCTC My 330/88 after 21 days; assay type: functional; conditions: CNCTC My 330/88, 504 h; outline: as §4
Mycobacterium kansasii [8] = experiment: Antimycobacterial activity against Mycobacterium kansasii CNCTC My 235/80 after 21 days; assay type: functional; conditions: CNCTC My 235/80, 504 h
Outline: (§5)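 Microdilution in Šula's semisynthetic medium; compounds in DMSO at 32–0.03 µM. Inoculum from 1.0 McFarland suspension diluted 10-4. […] Isoniazid and rifampicin as reference drugs.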

[9] = tested on: Mycobacterium tuberculosis; experiment: Antimycobacterial activity against XDR Mycobacterium tuberculosis Praha 131 after 14 days; assay type: functional; conditions: Praha 131, 336 h; outline: as §3
[10] = Genotoxicity in Salmonella typhimurium TA98 at 30 uM in presence of rat liver S9 fraction by Ames test; assay type: toxicity, subcellular; conditions: salmonella enterica subsp. enterica serovar typhimurium, s9, 30 µM; outline: as §1
Mycobacterium kansasii [11] = experiment: Antimycobacterial activity against Mycobacterium kansasii CNCTC My 235/80 after 14 days; assay type: functional; conditions: CNCTC My 235/80, 336 h; outline: as §5
Mycobacterium kansasii [12] = experiment: Antimycobacterial activity against Mycobacterium kansasii CNCTC My 235/80 after 7 days; assay type: functional; conditions: CNCTC My 235/80, 168 h; outline: as §5
Mycobacterium kansasii [13] = experiment: Antimycobacterial activity against Mycobacterium kansasii 6509/96 after 14 days; assay type: functional; conditions: 6509/96, 336 h; outline: as §5
Mycobacterium kansasii [14] = experiment: Antimycobacterial activity against Mycobacterium kansasii 6509/96 after 21 days; assay type: functional; conditions: 6509/96, 504 h; outline: as §5
[15] = tested on: Mycobacterium tuberculosis; experiment: Antimycobacterial activity against Mycobacterium tuberculosis H37Rv CNCTC My 331/88 after 21 days; assay type: functional; conditions: H37Rv CNCTC My 331/88, 504 h; outline: as §3
A-431 = experiment: Cytotoxicity against human A431 cells assessed as reduction in cell viability after 48 hrs by CellTiter 96 aqueous one solution assay; assay type: cell-based; conditions: A-431, 48 h
Mycobacterium kansasii [16] = experiment: Antimycobacterial activity against Mycobacterium kansasii 6509/96 after 7 days; assay type: functional; conditions: 6509/96, 168 h; outline: as §5
Staphylococcus aureus [17] = experiment: Antibacterial activity against Staphylococcus aureus subsp. aureus ATCC 29213 CCM 4223 at highest concentration measured after 24 to 48 hrs by alamar blue dye based broth microdilution assay; assay type: functional, organism-based
[18] = tested on: Trichophyton interdigitale; experiment: Antifungal activity against Trichophyton interdigitale ATCC 9533 CCM 8377 at highest concentration measured after 72 to 120 hrs by alamar blue dye based broth microdilution assay; assay type: functional
Candida parapsilosis = experiment: Antifungal activity against Candida parapsilosis ATCC 22019 CCM 8260 at highest concentration measured after 24 to 48 hrs by alamar blue dye based broth microdilution assay; assay type: functional, organism-based
Staphylococcus aureus [19] = experiment: Antibacterial activity against methicillin-resistant Staphylococcus aureus subsp. aureus ATCC 43300 CCM 4750 at highest concentration measured after 24 to 48 hrs by alamar blue dye based broth microdilution assay; assay type: functional, organism-based
[20] = tested on: Staphylococcus epidermidis; experiment: Antibacterial activity against Staphylococcus epidermidis at highest concentration measured after 24 to 48 hrs by alamar blue dye based broth microdilution assay; assay type: functional, organism-based
Lichtheimia corymbifera = experiment: Antifungal activity against Lichtheimia corymbifera CCM 8077 at highest concentration measured after 24 to 48 hrs by alamar blue dye based broth microdilution assay; assay type: functional, organism-based
Klebsiella pneumoniae = experiment: Antibacterial activity against Klebsiella pneumoniae at highest concentration measured after 24 to 48 hrs by alamar blue dye based broth microdilution assay; assay type: functional, organism-based
Pichia kudriavzevii = experiment: Antifungal activity against Candida krusei ATCC 6258 CCM8271 at highest concentration measured after 24 to 48 hrs by alamar blue dye based broth microdilution assay; assay type: functional, organism-based
Aspergillus flavus = experiment: Antifungal activity against Aspergillus flavus CCM 8363 at highest concentration measured after 24 to 48 hrs by alamar blue dye based broth microdilution assay; assay type: functional, organism-based
Candida albicans = experiment: Antifungal activity against Candida albicans ATCC 24433 CCM 8320 at highest concentration measured after 24 to 48 hrs by alamar blue dye based broth microdilution assay; assay type: functional, organism-based
Aspergillus fumigatus = experiment: Antifungal activity against Aspergillus fumigatus ATCC 204305 at highest concentration measured after 24 to 48 hrs by alamar blue dye based broth microdilution assay; assay type: functional, organism-based
Escherichia coli = experiment: Antibacterial activity against Escherichia coli ATCC 25922 CCM 3954 at highest concentration measured after 24 to 48 hrs by alamar blue dye based broth microdilution assay; assay type: functional, organism-based
Pseudomonas aeruginosa = experiment: Antibacterial activity against Pseudomonas aeruginosa ATCC 27853 CCM 3955 at highest concentration measured after 24 to 48 hrs by alamar blue dye based broth microdilution assay; assay type: functional, organism-based
Enterococcus faecalis = experiment: Antibacterial activity against Enterococcus faecalis ATCC 29212 CCM 4224 at highest concentration measured after 24 to 48 hrs by alamar blue dye based broth microdilution assay; assay type: functional, organism-based
Candida tropicalis = experiment: Antifungal activity against Candida tropicalis ATCC 750 CCM 8264 at highest concentration measured after 24 to 48 hrs by alamar blue dye based broth microdilution assay; assay type: functional, organism-based
Serratia marcescens = experiment: Antibacterial activity against Serratia marcescens at highest concentration measured after 24 to 48 hrs by alamar blue dye based broth microdilution assay; assay type: functional, organism-based

SMILES | Activity [1] | viability at 48 h, 30 µM [2] | IC50 (HepG2) | MIC99 [3] | MIC99 (Mycobacterium avium [4]) | MIC99 [5] | viability at 48 h, 30 µM [6] | MIC99 (Mycobacterium avium [7]) | MIC99 (Mycobacterium kansasii [8]) | MIC99 [9] | Activity [10] | MIC99 (Mycobacterium kansasii [11]) | MIC99 (Mycobacterium kansasii [12]) | MIC99 (Mycobacterium kansasii [13]) | MIC99 (Mycobacterium kansasii [14]) | MIC99 [15] | IC50 (A-431) | MIC99 (Mycobacterium kansasii [16]) | Activity (Staphylococcus aureus [17]) | Activity [18] | other results
O=[N+]([O-])c1cc(-c2nnc(SCc3ccc(Cl)c(Cl)c3)n2Cc2ccccc2)cc(C(F)(F)F)c1 | Non-Toxic | 80% | > 30 µM | 2 µM (≈ 1.08 µg/mL) | 250 µM (≈ 135 µg/mL) | 2 µM (≈ 1.08 µg/mL) | 104% | 250 µM (≈ 135 µg/mL) | 4 µM (≈ 2.16 µg/mL) | 2 µM (≈ 1.08 µg/mL) | Non-Toxic | 4 µM (≈ 2.16 µg/mL) | 4 µM (≈ 2.16 µg/mL) | 4 µM (≈ 2.16 µg/mL) | 8 µM (≈ 4.31 µg/mL) | 2 µM (≈ 1.08 µg/mL) | > 30 µM | 4 µM (≈ 2.16 µg/mL) | – | – | –
O=[N+]([O-])c1cc(-c2nnc(SCc3ccc(Cl)cc3)n2Cc2ccccc2)cc([N+](=O)[O-])c1 | Non-Toxic | 95% | > 30 µM | 0.125 µM (≈ 0.0602 µg/mL) | 62 µM (≈ 29.9 µg/mL) | 0.25 µM (≈ 0.12 µg/mL) | 105% | 62 µM (≈ 29.9 µg/mL) | 0.5 µM (≈ 0.241 µg/mL) | 0.125 µM (≈ 0.0602 µg/mL) | Toxic | 0.25 µM (≈ 0.12 µg/mL) | 0.125 µM (≈ 0.0602 µg/mL) | 0.125 µM (≈ 0.0602 µg/mL) | 0.125 µM (≈ 0.0602 µg/mL) | 0.25 µM (≈ 0.12 µg/mL) | > 30 µM | 0.06 µM (≈ 0.0289 µg/mL) | inactive | inactive | Activity (Candida parapsilosis): inactive; Activity (Staphylococcus aureus [19]): inactive; Activity [20]: inactive; Activity (Lichtheimia corymbifera): inactive; Activity (Klebsiella pneumoniae): inactive; Activity (Pichia kudriavzevii): inactive; Activity (Aspergillus flavus): inactive; Activity (Candida albicans): inactive; Activity (Aspergillus fumigatus): inactive; Activity (Escherichia coli): inactive; Activity (Pseudomonas aeruginosa): inactive; Activity (Enterococcus faecalis): inactive; Activity (Candida tropicalis): inactive; Activity (Serratia marcescens): inactive
Cn1c(SCc2ccc(Cl)c(Cl)c2)nnc1-c1cc([N+](=O)[O-])cc([N+](=O)[O-])c1 | – | 92% | > 30 µM | 0.06 µM (≈ 0.0264 µg/mL) | > 500 µM | 0.06 µM (≈ 0.0264 µg/mL) | 110% | > 500 µM | 0.5 µM (≈ 0.22 µg/mL) | 0.06 µM (≈ 0.0264 µg/mL) | – | 0.25 µM (≈ 0.11 µg/mL) | 0.125 µM (≈ 0.055 µg/mL) | 0.125 µM (≈ 0.055 µg/mL) | 0.125 µM (≈ 0.055 µg/mL) | 0.06 µM (≈ 0.0264 µg/mL) | > 30 µM | 0.06 µM (≈ 0.0264 µg/mL) | inactive | inactive | Activity (Candida parapsilosis): inactive; Activity (Staphylococcus aureus [19]): inactive; Activity [20]: inactive; Activity (Lichtheimia corymbifera): inactive; Activity (Klebsiella pneumoniae): inactive; Activity (Pichia kudriavzevii): inactive; Activity (Aspergillus flavus): inactive; Activity (Candida albicans): inactive; Activity (Aspergillus fumigatus): inactive; Activity (Escherichia coli): inactive; Activity (Pseudomonas aeruginosa): inactive; Activity (Enterococcus faecalis): inactive; Activity (Candida tropicalis): inactive; Activity (Serratia marcescens): inactive
Nc1ccc2cc3ccccc3cc2c1 [2-AMINOANTHRACENE] | Toxic | – | – | – | – | – | – | – | – | – | Toxic | – | – | – | – | – | – | – | – | – | –
O=[N+]([O-])c1cc(CSc2nnc(-c3ccc(Br)cc3)n2Cc2ccccc2)cc([N+](=O)[O-])c1 | – | 93% | > 30 µM | 2 µM (≈ 1.05 µg/mL) | 250 µM (≈ 132 µg/mL) | 4 µM (≈ 2.11 µg/mL) | 173% | 250 µM (≈ 132 µg/mL) | 4 µM (≈ 2.11 µg/mL) | 4 µM (≈ 2.11 µg/mL) | – | 2 µM (≈ 1.05 µg/mL) | 1 µM (≈ 0.526 µg/mL) | 4 µM (≈ 2.11 µg/mL) | 4 µM (≈ 2.11 µg/mL) | 4 µM (≈ 2.11 µg/mL) | > 30 µM | 2 µM (≈ 1.05 µg/mL) | inactive | inactive | Activity (Candida parapsilosis): inactive; Activity (Staphylococcus aureus [19]): inactive; Activity [20]: inactive; Activity (Lichtheimia corymbifera): inactive; Activity (Klebsiella pneumoniae): inactive; Activity (Pichia kudriavzevii): inactive; Activity (Aspergillus flavus): inactive; Activity (Candida albicans): inactive; Activity (Aspergillus fumigatus): inactive; Activity (Escherichia coli): inactive; Activity (Pseudomonas aeruginosa): inactive; Activity (Enterococcus faecalis): inactive; Activity (Candida tropicalis): inactive; Activity (Serratia marcescens): inactive
